# Reference: ChEMBL document CHEMBL2093137, “WHO-TDR NTD Screening”
# Tests used:
# Leishmania infantum = assay: WHO-TDR: Leishmaniasis; assay type: functional, organism-based, Mus musculus; details: Macrophage
# Method in brief: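 Whole-organism screen of a 10,000-compound diverse library from Life Chemicals, filtered for drug-likeness and reactive groups, against intracellular amastigotes of Leishmania infantum MHOM/MA(BE)/67 in murine peritoneal macrophage host cells. The assay followed previously published standard procedures, with a reference drug as positive control. Antiparasitic potency is reported as IC50.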
# Plasmodium falciparum K1 = assay: WHO-TDR: Malaria; assay type: functional, organism-based, Homo sapiens; details: Erythrocyte
# Method in brief: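 Whole-organism screen of a 10,000-compound diverse library from Life Chemicals, filtered for drug-likeness and reactive groups, against intra-erythrocytic Plasmodium falciparum K1 strain in human red blood cells. The assay followed previously published standard procedures, with a reference drug as positive control. Antiplasmodial potency is reported as IC50.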
# Onchocerca ochengi = assay: WHO-TDR: Onchocerciasis; assay type: functional; set-up: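 at 12.5 µM on microfilariae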
# Method in brief: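 Values are reported as percent inhibition and as IC50. They come from a whole-organism screen of a 10,000-compound diverse Life Chemicals library against microfilariae of Onchocerca ochengi or Onchocerca lienalis. The screen followed previously published standard procedures, with reference drugs as positive controls.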
# Trypanosoma cruzi = assay: WHO-TDR: Chagas disease; assay type: functional, organism-based, Homo sapiens; details: MRC5
# Method in brief: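 A diverse library of 10,000 compounds from Life Chemicals, filtered for drug-likeness and reactive groups, was screened against intracellular amastigotes of Trypanosoma cruzi Tulahuen CL2 beta-galactosidase strain. The parasites were grown in MRC-5SV2 human lung fibroblast host cells, and a reference drug served as positive control under previously published standard procedures. Antiparasitic potency is given as IC50.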
# Schistosoma mansoni = assay: WHO-TDR: Schistosomiasis; assay type: functional; set-up: concentration or dose not given beside the values
# Method in brief: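 Values are reported as percent inhibition and IC50. They come from a whole-organism screen of a 10,000-compound diverse Life Chemicals library against larval and/or adult worms of Schistosoma mansoni, Puerto Rican strain. The library had been filtered for drug-likeness and reactive groups.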
# [1] = system: Trypanosoma brucei brucei; assay: WHO-TDR: Human African Trypanosomiasis (HAT); assay type: functional, organism-based; details: Squib-427
# Method in brief: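 Whole-organism screen of a 10,000-compound diverse library from Life Chemicals, filtered for drug-likeness and reactive groups, against bloodstream forms of Trypanosoma brucei Squib 427 strain. The assay followed previously published standard procedures, with reference drugs as positive controls. Antiparasitic potency is reported as IC50.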
# [2] = WHO-TDR: Cytotoxicity; assay type: toxicity, cell-based; details: human, MRC5 cells
# Brugia malayi = assay: WHO-TDR: Lymphatic Filariasis; assay type: functional; set-up: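 tested at 10 µM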
# Method in brief: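 Values are percent inhibition and IC50 from a whole-organism screen against Brugia malayi microfilariae. The compounds, 10,000 in all, came from a diverse Life Chemicals library filtered for drug-likeness and reactive groups.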
SMILES,IC50 (Leishmania infantum) [µg/mL],IC50 (Plasmodium falciparum K1) [µg/mL],IC50 [1] [µg/mL],% Inhibition (Onchocerca ochengi) [%],IC50 (Trypanosoma cruzi) [µg/mL],% Inhibition (Schistosoma mansoni) [%],IC50 [2] [µg/mL],% Inhibition (Brugia malayi) [%]
Cc1ccc(SCCC(=O)Nc2nc(-c3ccccn3)cs2)cc1,> 10.7,> 10.7,> 10.7,75,0.368,25,8.21,
CCOc1ccccc1C(=O)NCc1ccc2c(c1)cc(C)n2C,> 9.67,4.49,0.163,,0.057,0,4.26,0
O=S(=O)(Nc1ccc(-c2ccc3nnc(-c4ccccn4)n3n2)cc1)c1ccccc1F,> 13.4,5.88,> 13.4,100,> 13.4,0,> 13.4,
Cc1cc2cc(CCNC(=O)C3c4ccccc4Oc4ccccc43)c(O)nc2cc1C,0.412,> 12.7,> 12.7,,> 12.7,0,> 12.7,0
O=C(CS(=O)(=O)c1ccc(Cl)cc1)Nc1nc(-c2ccc(F)cc2)cs1,> 12.3,> 12.3,> 12.3,100,> 12.3,0,> 12.3,
CCOc1ccc2nc(NC(=O)CS(=O)(=O)c3ccc(Cl)cc3)sc2c1,> 12.3,> 12.3,> 12.3,100,> 12.3,0,> 12.3,
COc1ccc(-c2nc(NC(=O)CSc3ccc(Cl)cc3)sc2C)cc1,> 12.1,0.41,3.93,100,1.52,0,> 12.1,
Cc1cc2cc(CNC(=O)CC(c3ccccc3)c3ccccc3)ccc2[nH]1,> 11.1,> 11.1,3.37,,0.391,0,> 11.1,0
NS(=O)(=O)c1ccc2nc(NC(=O)CCSc3ccc(Cl)cc3)sc2c1,> 12.8,> 12.8,4.31,100,> 12.8,0,> 12.8,
O=C(Nc1cccc(-c2ccc3nnc(-c4cccs4)n3n2)c1)c1c(F)cccc1F,> 13,5.18,0.481,50,> 13,0,> 13,
O=C(NCC(c1ccco1)N1CCN(c2ccc(F)cc2)CC1)OCc1ccccc1 (stereo not drawn),> 12.7,> 12.7,4.11,100,3.86,0,> 12.7,
O=C(Cc1cccs1)Nc1cccc(-c2ccc3nnc(-c4cccnc4)n3n2)c1,> 12.4,2.67,3.81,100,> 12.4,0,4.45,
Cc1cc2cc(CNC(=O)c3ccccc3Br)ccc2n1C,> 10.7,> 10.7,3.39,,0.487,0,> 10.7,0
O=C(Nc1nnc(-c2cccnc2)o1)c1cccc(C(F)(F)F)c1,3.25,> 10,3.38,,0.317,0,2.99,25
O=C(CCS(=O)(=O)c1ccc(Cl)cc1)Nc1cccc(-c2nc3ccccc3o2)c1,4.28,> 13.2,> 13.2,100,> 13.2,0,> 13.2,
COc1cccc(C(=O)Nc2ccc(C)cc2C(=O)c2ccccc2)c1OC,4.75,> 11.3,7.21,100,3.69,0,> 11.3,
Cc1cc2cc(CNC(=O)c3ccccc3F)ccc2n1C,> 8.89,> 8.89,> 8.89,,0.181,0,> 8.89,0
CC(=O)c1ccc(C(=O)N(Cc2cccnc2)c2nc3c(F)cc(F)cc3s2)cc1,> 12.7,6.29,5.26,100,1.31,0,> 12.7,
CCOC(=O)c1ccc(NC(=O)CCSc2ccc(C)cc2)cc1,> 10.3,> 10.3,> 10.3,100,> 10.3,0,> 10.3,

# Second part, led by results:
IC50 (Leishmania infantum) [µg/mL],IC50 (Plasmodium falciparum K1) [µg/mL],IC50 [1] [µg/mL],SMILES,% Inhibition (Onchocerca ochengi) [%],IC50 (Trypanosoma cruzi) [µg/mL],% Inhibition (Schistosoma mansoni) [%],IC50 [2] [µg/mL],% Inhibition (Brugia malayi) [%]
> 9.71,> 9.71,> 9.71,Cc1ccc(S(=O)(=O)CC(=O)Nc2cccc(Cl)c2)cc1,100,> 9.71,0,> 9.71,
> 10.2,> 10.2,> 10.9,O=C(Nc1nnc(C2COc3ccccc3O2)o1)c1ccc(F)cc1 (stereo not drawn),,0.289,0,> 10.2,25
> 12.9,4.14,> 12.9,CCOc1ccc2nc(N(Cc3cccnc3)C(=O)c3ccc(Cl)s3)sc2c1,0,0.397,0,> 12.9,
> 10.2,> 10.2,5.06,CNC(=O)c1ccsc1NC(=O)CSc1ccc(Cl)cc1,100,4.93,0,> 10.2,
> 13.3,0.482,> 13.3,O=C(Nc1cccc(-c2ccc3nnc(-c4ccncc4)n3n2)c1)c1ccc2ccccc2n1,0,7.48,0,> 13.3,
> 10.2,> 10.2,> 10.2,Cc1ccc(SCCC(=O)Nc2cc(Cl)cc(Cl)c2)cc1,100,> 10.2,0,> 10.2,
5.72,> 13.6,0.988,C=CCN(CC=C)S(=O)(=O)c1ccc(C(=O)Nc2nnc(-c3ccc(C)cc3C)o2)cc1,0,0.583,0,4.48,
4.07,> 12.6,4.63,Cc1nnc2ccc(-c3ccc(NS(=O)(=O)c4ccc5c(c4)CCCC5)cc3)nn12,100,4.92,0,> 12.6,
> 10.7,> 10.7,0.422,Cc1c(C(=O)N2CCC(C)CC2)sc2nc(-c3ccc(F)cc3)cn12,,> 10.7,0,> 10.7,0
> 12.1,3.83,3.87,COc1ccc(C)c2sc(N(Cc3cccnc3)C(=O)Cc3ccccc3)nc12,0,0.992,0,> 12.1,
> 11.2,> 11.2,> 11.2,Cc1ccc(SCC(=O)Nc2ccccc2-c2nc3ccccc3[nH]2)cc1,100,> 11.2,0,> 11.2,
3.28,> 10.2,3.29,CCCCCOc1cccc(C(=O)Nc2nnc(-c3ccco3)o2)c1,,0.368,0,5.71,25
> 12.7,> 12.7,4.02,O=C(COc1ccccc1)NCC(c1ccco1)N1CCN(c2ccc(F)cc2)CC1 (stereo not drawn),100,4.08,0,> 12.7,
> 8.53,> 8.53,> 8.53,CCSc1nnc2ccc(-c3ccc(CC)cc3)nn12,100,> 8.53,0,> 8.53,
> 11.5,1.82,> 11.5,O=C(Nc1cccc(-c2ccc3nnc(-c4cccnc4)n3n2)c1)c1ccco1,100,> 11.5,0,> 11.5,
